Assay outcomes deposited in PubChem by several laboratories.
T cruzi inh – blocks replication of Trypanosoma cruzi | T. cruzi beta-gal in NIH3T3, luminescence, 90 h | inhibition, % (no concentration beside the values) | 1.4% of 300,000 active;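 active = mean inhibition across valid replicates above about 55%, limit read from the data; inconclusive = mean below that limit but half or more replicates reach it; inactive = mean below it, under half of replicates reach it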;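 also: signal also drops with host cell toxicity which is not excluded here; 0% = plate median of DMSO wells and 100% = zero luminescence signal; higher percent means less beta-gal luminescence so fewer parasites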
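Material: NIH/3T3 host cells with β-galactosidase reporter T. cruzi; Input: 5,000 host fibroblasts per well; Medium: DMEM, 2% fetal bovine serum; Compound: 50 nL DMSO compound solution per well; Schedule: 3 h host attachment, then at least 90 h co-culture; Detection: luminescent β-galactosidase signal after 60 min lysis.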
Calb FLC – affects C. albicans growth with fluconazole | C. albicans CaCi-2 + fluconazole, Alamar Blue growth, 48 h | 0.57% of 300,000 active | growth inhibition, % (test concentration not listed) | AID 1979;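 active = growth inhibition above about 58% in most replicates, limit read from the data, passing the limit was not always enough; inconclusive = exactly half the replicates above a set limit; inactive = most replicates below a set limit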;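 also: all wells also contain fluconazole at 8 µg/ml as a sub-toxic cotreatment; 0% = median of DMSO wells and 100% = median of geldanamycin control wells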
Beta apoptosis – blocks beta cell apoptosis; protection from apoptosis, % (test concentration not listed); 0.8% of 300,000 active; INS-1E cytokine-induced death, ATP luminescence, 48 h; percent of positive-control rescue, neutral wells zero;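 active = Every replicate reaches about 75%, or at least half do and their mean reaches it too, limit read from the data; inconclusive = At least half of replicates reach the limit but their mean does not; inactive = Under half of replicates reach the limit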;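 also: 0% = cytokine-treated negative control wells and 100% = positive control rescue; higher means more ATP so stronger rescue from cytokine killing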
Mdm2-MdmX inh – inhibitors of human Mdm2/MdmX interaction | SaOS-2 split-luciferase Mdm2/MdmX complementation, luminescence | inhibition, % at 8 µM | 3% of 330,000 active | AID 485346;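 active = inhibition of at least 50% at 8 µM in the primary screen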
Target sequence (O15151 whole entry, looked up): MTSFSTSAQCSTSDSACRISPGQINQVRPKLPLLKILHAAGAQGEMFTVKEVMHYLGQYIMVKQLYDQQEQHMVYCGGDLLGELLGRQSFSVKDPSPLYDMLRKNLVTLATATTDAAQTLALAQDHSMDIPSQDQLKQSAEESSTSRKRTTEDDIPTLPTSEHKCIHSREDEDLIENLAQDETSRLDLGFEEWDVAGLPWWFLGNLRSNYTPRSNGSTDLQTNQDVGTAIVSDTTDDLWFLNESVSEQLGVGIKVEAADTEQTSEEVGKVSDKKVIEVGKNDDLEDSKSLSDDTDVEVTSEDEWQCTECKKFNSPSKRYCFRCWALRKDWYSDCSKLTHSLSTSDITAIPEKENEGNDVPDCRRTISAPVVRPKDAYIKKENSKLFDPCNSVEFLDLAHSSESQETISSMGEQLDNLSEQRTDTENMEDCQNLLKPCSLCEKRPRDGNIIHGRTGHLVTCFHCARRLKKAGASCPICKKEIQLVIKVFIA
Target sequence (Q00987 whole entry, looked up): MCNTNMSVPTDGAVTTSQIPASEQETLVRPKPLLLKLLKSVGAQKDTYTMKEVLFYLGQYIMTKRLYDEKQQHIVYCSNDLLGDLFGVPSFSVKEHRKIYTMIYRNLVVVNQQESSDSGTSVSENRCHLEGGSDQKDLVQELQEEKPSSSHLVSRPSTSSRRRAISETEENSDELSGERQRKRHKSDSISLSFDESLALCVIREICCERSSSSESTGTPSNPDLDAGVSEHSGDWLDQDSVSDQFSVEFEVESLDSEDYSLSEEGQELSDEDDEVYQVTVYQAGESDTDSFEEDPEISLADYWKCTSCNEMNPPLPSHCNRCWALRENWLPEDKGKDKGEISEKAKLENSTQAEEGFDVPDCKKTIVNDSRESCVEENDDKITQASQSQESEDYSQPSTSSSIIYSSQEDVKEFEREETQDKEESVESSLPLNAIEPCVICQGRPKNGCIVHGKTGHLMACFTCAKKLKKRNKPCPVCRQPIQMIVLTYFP
CSC inhib – cancer stem cell inhibition. 1.1% of 300,000 active. inhibition, % at 7.5 µM. cancer stem cell-like cells viability, luminescence; in the data active = inhibition above about 75%; inconclusive = no clear call, values can overlap the other calls; tested in HMLE shEcad cells
SKKanGAS inh – inhibitors of SKKanGAS S. pyogenes growth in kanamycin (SK-promoter or general growth effect). inhibition, % at 7.5 µM. 1.3% of 300,000 active. BacTiter-Glo, 6 h;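 active = mean replicate score, as percent of positive control median, at least 50; inconclusive = mean below 50 but one replicate at or above 50; inactive = mean and every replicate below 50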;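 also: strain carries kanamycin resistance gene driven by streptokinase promoter and grows in 40 µg/ml kanamycin; loss of luminescence reflects streptokinase promoter inhibition or plain growth inhibition; 0% = median of DMSO wells and 100% = positive control at its reference dose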
Mdm2 MdmX conf – human Mdm2/MdmX binding inhibition, confirmed | shares compounds with Mdm2-MdmX inh | luminescent assay | inhibition, % at 8 µM | 55% of 10,000 active | AID 489028; in the data active = inhibition above about 40%
FLuc counter – counter-screen for Mdm2/MdmX inhibitors: full-length luciferase. SaOS-2 full-length luciferase counterscreen, luminescence. 77% of 6,200 active. inhibition, % at 8 µM. shares compounds with Mdm2-MdmX inh;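 active = mean inhibition at 8 µM reaching about 37%, which flags the compound as non-specific, limit read from the data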;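 also: p53-null SaOS-2 cells with luciferase driven by a doxycycline-inducible promoter; compound on cells about two nights before reading with doxycycline added after day one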
Starred values were filed as active, the others as inactive; ? = inconclusive; . = not tested or not shown. An excerpt weighted towards active compounds, which were near 5.7% of everything screened.

SMILES | T cruzi inh | Calb FLC | Beta apoptosis | Mdm2-MdmX inh | CSC inhib | SKKanGAS inh | Mdm2 MdmX conf | FLuc counter
COc1ccccc1-c1sc2ccccc2c1-c1ccc(OCCN2CCCCC2)cc1 | . | . | . | 66.6* | . | . | 44.1* | 55.1*
Cc1cc(NC(=O)c2ccc(F)cc2F)n(-c2nc3ccccc3[nH]2)n1 | -9.0 | ? | 16.3 | 65.8* | -1.3 | -11.2 | 39.8 | 29.6
CC(c1nnnn1C1CCCCC1)N(Cc1ccccc1)Cc1cccnc1 (configuration not stated) | 38.2 | 26.6 | 1.1 | 22.4 | -18.4 | 1.4 | . | .
Cc1ccc(S(=O)(=O)NCCC(=O)Nc2nnc(C3CC3)s2)cc1C | 5.7 | -14.0 | -0.2 | 5.3 | -11.4 | 7.6 | . | .
COc1ccc(CCn2c(C3CCCCC3)nc3c(c(=O)c4ccccc4n3C)c2=O)cc1 | ? | 45.0 | . | 81.2* | ? | 68.0* | 50.0* | 45.1*
NNc1nc2cc3c(cc2s1)OCCO3 | -5.5 | -1.9 | 0.9 | 0.1 | 9.8 | 8.5 | . | .
C/C(=N/NC(=O)c1nnn(-c2nonc2N)c1COc1ccccc1)c1ccc(O)cc1 | -1.1 | 4.4 | 2.2 | 74.9* | 3.7 | -1.6 | -8.2 | .
CC1=C(C(=O)Nc2ccccc2)C(c2ccco2)C(C#N)=C(SCc2ccccc2)N1 (configuration not stated) | 4.9 | 5.4 | 19.8 | 42.2 | ? | 6.9 | . | .
Cc1cc(C(=O)CSc2ccc(F)cc2)cc(C)c1OC(=S)N(C)C | 25.7 | 13.4 | -2.7 | 58.4* | . | 1.8 | 84.0* | 107.0*
Cc1ccc(C)c(N2CCN(C(=O)c3ccc(CS(=O)(=O)c4ccccc4C)o3)CC2)c1 | 2.3 | 19.5 | 7.8 | 30.9 | -1.7 | -9.9 | . | .
CC1CCC(C(C)C)C(OC(=O)C[n+]2cc(-c3ccc(Cl)cc3)n3c2CCCCC3)C1 (configuration not stated) | 56.0* | 95.0* | 106.3* | 85.2* | -4.2 | 22.2 | 74.3* | 36.5*
CN1CCc2cccc3c2C1Cc1ccc(O)c(O)c1-3 (configuration not stated) | 0.6 | . | -4.7 | -15.9 | 1.0 | 3.3 | . | .
NC(=O)c1oc2ccccc2c1NC(=O)c1ccc([N+](=O)[O-])o1 | 31.9 | 53.6 | 34.8 | 64.9* | . | 73.0* | 55.4* | 31.8
Cc1cccc(N2CCN(C(=O)c3ccc(CS(=O)(=O)c4ccccc4C)o3)CC2C)c1 (configuration not stated) | 16.3 | 11.2 | 20.9 | 64.8* | -10.0 | 3.4 | 51.6* | 81.8*
COCCCn1c(=O)c2sccc2n2c(CCCC(=O)NCc3cccc(OC)c3)nnc12 | -15.3 | 0.8 | -2.3 | 0.0 | -4.7 | 2.9 | . | .
CCOC(=O)c1c(Nc2ccc(Cl)cc2)sc(/C=C2\C=Nc3ccccc32)c1O | 7.4 | 4.3 | 8.2 | 63.7* | . | 8.8 | 18.2 | .
Cc1ccc(OCCN2C(=O)C(=O)c3cc(C)ccc32)cc1 | 33.0 | -1.6 | 14.6 | 62.5* | ? | 5.7 | 61.4* | 79.2*
Cc1noc(C)c1S(=O)(=O)N(C)C[C@H]1Oc2c(NC(=O)NC(C)C)cccc2C(=O)N([C@H](C)CO)C[C@@H]1C | . | . | 3.8 | -1.1 | . | . | . | .
COc1ccc(S(=O)(=O)N(C)C[C@H]2Oc3c(NC(=O)C4CCCCC4)cccc3C(=O)N([C@H](C)CO)C[C@@H]2C)cc1 | . | . | -4.3 | 3.3 | -40.0 | . | . | .
O=C(Nc1ccc(F)cc1F)c1csc(-c2ccccc2)n1 | -8.2 | 53.1 | . | -28.3 | 4.4 | -3.0 | . | .
Cc1ccc(Sc2cc(C(=O)NCCN(C)C)c3ccccc3n2)cc1 | 52.0 | 1.7 | -14.2 | -2.2 | 3.0 | -4.6 | . | .
CC(C)c1ccc(N(C(=O)c2csnn2)C(C(=O)NC2CCCC2)c2cccnc2)cc1 (configuration not stated) | -0.6 | -1.9 | 6.3 | 5.1 | -5.2 | 7.5 | . | .
O=C(NC(NC(=S)Nc1c(Cl)cc(Cl)cc1Cl)C(Cl)(Cl)Cl)OCc1ccccc1 (configuration not stated) | 73.8* | -7.6 | 44.3 | 85.7* | 31.7 | 86.3* | 57.0* | 55.8*
Cc1ccccc1OCC(=O)NC(=S)Nc1ccccc1N1CCN(S(C)(=O)=O)CC1 | 6.2 | 3.5 | -0.7 | 17.8 | -2.5 | 27.0 | . | .
COC(=O)c1cc(NC(=O)/C=C/c2ccc3c(c2)OCO3)cc(C(=O)OC)c1 | -8.9 | -0.5 | 9.6 | 67.0* | 55.1 | 23.7 | 21.9 | 101.5*
SMILES | T cruzi inh | Calb FLC | Beta apoptosis | Mdm2-MdmX inh | CSC inhib | SKKanGAS inh | Mdm2 MdmX conf | FLuc counter
O=C1C(=O)N(Cc2cccnc2)C(c2cccc([N+](=O)[O-])c2)/C1=C(/O)c1ccc2c(c1)OCO2 (configuration not stated) | 13.1 | -4.4 | -1.5 | -10.9 | -5.7 | 5.3 | . | .
Cc1c(C2(O)CCCCC2)[nH]c2ccc(C(F)(F)F)cc12 | . | . | 5.5 | 65.9* | 81.1* | . | 30.9 | 61.6*
Cc1c(Cl)cccc1NC(=O)CSc1sc2c(O)cc(=O)[nH]c2c1C#N | 6.4 | 22.8 | -3.5 | 27.3 | -4.4 | 26.4 | . | .
CCc1ccc(S(=O)(=O)/N=C2\C=C(Nc3ccc(O)cc3)C(=O)c3ccccc32)cc1 | 52.1 | 13.4 | 115.4* | 100.3* | . | 109.5* | 96.6* | 2.1
O=C(NC1CCSc2ccccc21)c1ccccc1Br (configuration not stated) | -1.8 | -30.2 | -1.9 | 14.8 | -14.1 | 3.4 | . | .
Cc1ccc(/C=N/NC(=O)c2cc(-c3ccc(C)o3)[nH]n2)cc1 | -10.4 | -1.4 | . | 50.1* | -0.5 | -4.1 | 54.4* | 50.3*
CC(C)NC(=O)N(C)C[C@@H]1Oc2ccc(NC(=O)CCN3CCOCC3)cc2CC(=O)N([C@@H](C)CO)C[C@@H]1C | . | . | 4.9 | -1.8 | 7.5 | . | . | .
COC(=O)C1=C(C)N(Cc2ccccc2)C(=S)N[C@H]1c1cccc(F)c1 | -44.5 | -6.8 | 6.1 | 22.7 | 1.2 | 1.1 | . | .
CCN(CC)c1ccc2cc(/C(N)=N/NC(=O)c3cccs3)c(=O)oc2c1 | 6.3 | 14.6 | 5.4 | 84.8* | 6.3 | 17.6 | 70.8* | 84.1*
O=C(/C=C/c1cccc(Cl)c1)c1nc2ccccc2[nH]1 | -10.3 | 99.4* | -2.6 | 92.2* | 84.4* | 17.5 | 3.8 | .
O=C(COC(=O)c1c2c(nc3ccccc13)CCCC2)Nc1ccc2c(c1)OCO2 | 13.4 | 10.2 | 8.6 | 41.4 | 13.1 | 18.4 | . | .
CC(Sc1nnc(C2CC2)n1C1CC1)C(=O)NC1(C#N)CCCCC1 (configuration not stated) | . | . | -0.7 | 19.3 | . | . | . | .
N#CC(c1cccc(Cl)c1)c1ccc2c(C(F)(F)F)cc(C(F)(F)F)nc2n1 (configuration not stated) | 20.1 | 6.4 | 114.1* | 98.1* | 107.1* | 95.0* | 94.0* | 57.2*
